From paper PMC5987874 (The Journal of General Physiology, 2018)
Changes are numbered by the printed parent chain. Where “and” joins values, the source holds several entries; their conditions need not be identical. Equal entries are not always repeated. Where two headings read alike, the source gives them in different places.

Assays:
[1] = target: T1, human Hv1 E119H (E^1.58H) (Homo sapiens, UniProt Q96D96, E119H); test: Whole-cell voltage clamp, Zn^2+ modulation of GAQ gating; format: cell-based
T1 sequence (Q96D96 1-273 E119H): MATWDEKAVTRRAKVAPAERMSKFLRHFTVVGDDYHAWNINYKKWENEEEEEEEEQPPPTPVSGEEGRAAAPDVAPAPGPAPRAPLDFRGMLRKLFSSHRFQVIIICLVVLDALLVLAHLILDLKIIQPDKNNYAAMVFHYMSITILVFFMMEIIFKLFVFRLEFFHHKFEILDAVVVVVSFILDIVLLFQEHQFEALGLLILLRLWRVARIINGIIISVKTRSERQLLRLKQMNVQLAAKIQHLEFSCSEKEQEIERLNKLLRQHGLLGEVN
In short: (§1)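 Whole-cell patch clamp at ~21°C. Pipette and bath (mM): ~80 TMA-MeSO3, 100 Bis-Tris, 8 HCl, pH 6.5, 310–320 mOsm. ZnCl2 was diluted into bath solution and applied by gravity superfusion, at least 2 min per change. Test step voltage was set per construct from its V0.5. G_STEP = end-of-step current/(V−V_REV). Effect = 1 − G_Zn/G_control, fitted to the Hill equation. IC50 and nH are means ± SEM from separate cells. ΔpIC50 was tested by unpaired t test, P<0.05.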

[2] = target: T2, human Hv1 D123H (D^1.62H) (Homo sapiens, UniProt Q96D96, D123H); test: as above; format: cell-based
T2 sequence (Q96D96 1-273 D123H): T1 sequence (Q96D96 1-273 E119H) with H119E, D123H
In short: as §1

[3] = target: T3, human Hv1 E119H-H140A-D185H-H193A (Homo sapiens, UniProt Q96D96, D185H/E119H/H140A/H193A); test: as above; format: cell-based
T3 sequence (Q96D96 1-273 E119H/H140A/D185H/H193A): T1 sequence (Q96D96 1-273 E119H) with H140A, D185H, H193A
In short: as §1

human Hv1 D185A-H193A = target: T4, human Hv1 D185A-H193A (Homo sapiens, UniProt Q96D96, D185A/H193A); test: as above; format: cell-based
T4 sequence (Q96D96 1-273 D185A/H193A): T1 sequence (Q96D96 1-273 E119H) with H119E, D185A, H193A
In short: as §1

[4] = target: T5, human Hv1 D112N (D^1.51N) (Homo sapiens, UniProt Q96D96, D112N); test: Whole-cell voltage clamp, Zn^2+ modulation of GAQ gating; format: cell-based
T5 sequence (Q96D96 1-273 D112N): T1 sequence (Q96D96 1-273 E119H) with D112N, H119E
In short: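 Zn2+ effect was read from tail current, not end-of-step current. Whole-cell recording at ~21°C with pH 6.5 pipette and bath solutions (mM: ~80 TMA-MeSO3, 100 Bis-Tris, 8 HCl). ZnCl2 was diluted in bath solution and gravity-superfused, at least 2 min per change. Concentration–response was fitted to the Hill equation, with IC50 values from separate cells. ΔpIC50 was compared by unpaired Student's t test, P<0.05.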

[5] = target: T6, human Hv1 H140A (H^2.40A) (Homo sapiens, UniProt Q96D96, H140A); settings: ref Ramsey et al., 2006; cited from earlier work
T6 sequence (Q96D96 1-273 H140A): T1 sequence (Q96D96 1-273 E119H) with H119E, H140A

Mean ΔpIC50 = (pIC50_1 - pIC50_2) ([1]; E119H vs WT): 0.8 and 0.77
nH, fit of the mean data to a Hill function ([1]; Fig. 3C): 0.9
Hill value ([1]; VSTEP 100 mV): 1.08
pIC50 ([1]; VSTEP 100 mV, calculated as log (IC50)): 6.22
IC50 ([1]; read-out: IC50, fit of the mean data to a Hill function, Fig. 3C): 0.6 µM
Mean ΔpIC50 = (pIC50_1 - pIC50_2) ([2]; D123H vs WT): 0.11
nH, fit of the mean data to a Hill function ([2]; Fig. 4B): 0.8
Hill value ([2]; VSTEP 80 mV): 0.95
pIC50 ([2]; VSTEP 80 mV, calculated as log (IC50)): 5.56
IC50 ([2]; read-out: IC50, fit of the mean data to a Hill function, Fig. 4B): 2.5 µM
IC50 ([2]; read-out: Mean IC50 @ VSTEP, VSTEP 80 mV, pH 6.5, mean of fits in separate cells): 4.3 µM
Mean ΔpIC50 = (pIC50_1 - pIC50_2) ([3]; E119H-H140A-D185H-H193A vs E119H-H140A-H193A): −0.25
Mean ΔpIC50 = (pIC50_1 - pIC50_2) ([3]; E119H-H140A-D185H-H193A vs H140A-D185H-H193A): 1.75
Hill value ([3]; VSTEP 120 mV): 0.72
pIC50 ([3]; VSTEP 120 mV, calculated as log (IC50)): −4.90
nH, fit of the mean data to a Hill function (human Hv1 D185A-H193A; Fig. 4D): 0.7
Hill value (human Hv1 D185A-H193A; VSTEP 140 mV): 0.62
pIC50 (human Hv1 D185A-H193A; VSTEP 140 mV, calculated as log (IC50)): −3.88
IC50 (human Hv1 D185A-H193A; read-out: IC50, fit of the mean data to a Hill function, Fig. 4D): 99.2 µM
Mean ΔpIC50 = (pIC50_1 - pIC50_2) ([4]; D112N vs WT): −0.03
Hill value ([4]; VSTEP 140 mV, determined from tail current): 0.76
pIC50 ([4]; VSTEP 140 mV, determined from tail current, calculated as log (IC50)): 5.03
IC50 ([4]; read-out: Mean IC50 @ VSTEP, VSTEP 140 mV, pH 6.5, determined from tail current): 9.5 µM
Structure (SMILES): [Cl-].[Cl-].[Zn+2] [Zn^2+, ZnCl2]
decrease of Zn^2+ potency by single mutation [5]: 10- to 30 fold
